Experimental data from ChEMBL document CHEMBL1145787, “Synthesis and structure-activity relationship of N-substituted 4-arylsulfonylpiperidine-4-hydroxamic acids as novel, orally active matrix metalloproteinase inhibitors for the treatment of osteoarthritis” (J Med Chem, 2003).

Experiments:
[1] = Oral bioavailability of compound was determined in rabbit at 25 mg/kg orally; format: ADME, organism-based, Oryctolagus cuniculus; settings: in vivo, read-out: Bioavailabiility
[2] = Apparent elimination half life of compound was determined in rat at 25 mg/kg orally; format: ADME, organism-based; set-up: dose 25 mg/kg, route oral; settings: in vivo, po
How it was run: (§1)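 Single-dose PK in Sprague–Dawley rats, New Zealand rabbits, Beagle dogs and cynomolgus monkeys. Dosing was 25 mg/kg oral or 5 mg/kg iv. Plasma concentration–time profiles gave the apparent elimination half-life (T1/2) and the area under the concentration–time curve (AUC). Parameters are reported as means.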

[3] = Total clearance of compound was determined in dog at 5 mg/kg intravenously admn.; format: ADME, organism-based, Canis lupus familiaris; set-up: dose 5 mg/kg, route intravenous; settings: in vivo, iv, read-out: CLT
How it was run: (§2)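 Single iv dose of 5 mg/kg in Sprague–Dawley rats, New Zealand rabbits, Beagle dogs and Cynomolgus monkeys. Mean plasma pharmacokinetics: C0 is the concentration at T=0, Vdss the volume of distribution at steady state, and CLT the total clearance.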

[4] = Maximum plasma concentration of compound was determined in monkey at 25 mg/kg orally; format: ADME, organism-based; set-up: dose 25 mg/kg, route oral; settings: simiiformes, po
How it was run: (§3)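 Single oral dose of 25 mg/kg in Sprague–Dawley rats, New Zealand rabbits, Beagle dogs and Cynomolgus monkeys. Mean plasma pharmacokinetics; Cmax is the maximum plasma concentration and Tmax is the time of peak concentration.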

[5] = Apparent elimination half life of compound was determined in dog at 25 mg/kg orally; format: ADME, organism-based, Canis lupus familiaris; set-up: dose 25 mg/kg, route oral; settings: in vivo, po; how it was run: as §1
[6] = Maximum plasma concentration of compound was determined in dog at 25 mg/kg orally; format: ADME, organism-based, Canis lupus familiaris; set-up: dose 25 mg/kg, route oral; settings: po; how it was run: as §3
[7] = Area under concentration-time curve of compound was determined in rabbit at 5 mg/kg intravenously admn.; format: ADME, organism-based, Oryctolagus cuniculus; set-up: dose 5 mg/kg, route intravenous; settings: in vivo, iv, read-out: AUC 0; how it was run: as §1
[8] = Apparent elimination half life of compound was determined in rabbit at 5 mg/kg intravenously admn.; format: ADME, organism-based, Oryctolagus cuniculus; set-up: dose 5 mg/kg, route intravenous; settings: in vivo, iv; how it was run: as §1
[9] = Volume of distribution at steady state of compound was determined in monkey at 5 mg/kg intravenously admn.; format: ADME, organism-based; set-up: dose 5 mg/kg, route intravenous; settings: simiiformes, in vivo, iv, read-out: Vdss; how it was run: as §2
[10] = Area under concentration-time curve of compound was determined in dog at 5 mg/kg intravenously admn.; format: ADME, organism-based, Canis lupus familiaris; set-up: dose 5 mg/kg, route intravenous; settings: in vivo, iv, read-out: AUC 0; how it was run: as §1
[11] = Area under concentration-time curve of compound was determined in monkey at 5 mg/kg intravenously admn.; format: ADME, organism-based; set-up: dose 5 mg/kg, route intravenous; settings: simiiformes, in vivo, iv, read-out: AUC 0; how it was run: as §1
[12] = target: 72 kDa type IV collagenase (Homo sapiens, UniProt P08253); assay: Inhibition of Matrix metalloprotease-2
Sequence of 72 kDa type IV collagenase (P08253 whole entry): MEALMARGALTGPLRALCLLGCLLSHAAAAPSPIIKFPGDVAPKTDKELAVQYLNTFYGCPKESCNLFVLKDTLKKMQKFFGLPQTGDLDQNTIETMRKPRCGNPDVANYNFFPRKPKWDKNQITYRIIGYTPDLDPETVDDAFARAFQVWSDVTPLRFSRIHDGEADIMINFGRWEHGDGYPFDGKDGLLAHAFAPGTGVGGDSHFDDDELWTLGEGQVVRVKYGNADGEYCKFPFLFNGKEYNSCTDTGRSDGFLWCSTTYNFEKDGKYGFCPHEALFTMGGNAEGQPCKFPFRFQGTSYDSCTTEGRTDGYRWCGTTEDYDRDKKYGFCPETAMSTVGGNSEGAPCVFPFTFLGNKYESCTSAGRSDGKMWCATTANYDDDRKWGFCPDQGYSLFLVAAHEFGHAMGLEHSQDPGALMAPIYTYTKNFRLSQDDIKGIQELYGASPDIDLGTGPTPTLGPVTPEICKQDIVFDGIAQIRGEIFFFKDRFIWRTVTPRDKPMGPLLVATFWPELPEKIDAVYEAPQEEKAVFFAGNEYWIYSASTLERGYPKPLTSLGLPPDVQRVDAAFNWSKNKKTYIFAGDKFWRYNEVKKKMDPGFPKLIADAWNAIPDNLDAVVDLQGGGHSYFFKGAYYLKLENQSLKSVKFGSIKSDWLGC
How it was run: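 Each inhibitor concentration was tested in triplicate. IC50 came from a four-parameter logistic fit of data within a single experiment and is reported as the mean of the triplicate values.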

[13] = Peak concentration of compound at Time = 0 was determined in rat at 5 mg/kg intravenously admn.; format: ADME, organism-based; set-up: dose 5 mg/kg, route intravenous; settings: in vivo, iv; how it was run: as §2
[14] = Maximum plasma concentration of compound was determined in rat at 25 mg/kg orally; format: ADME, organism-based; set-up: dose 25 mg/kg, route oral; settings: po; how it was run: as §3
[15] = Total clearance of compound was determined in rabbit at 5 mg/kg intravenously admn.; format: ADME, organism-based, Oryctolagus cuniculus; set-up: dose 5 mg/kg, route intravenous; settings: in vivo, iv, read-out: CLT; how it was run: as §2
[16] = Area under concentration-time curve of compound was determined in monkey at 25 mg/kg orally; format: ADME, organism-based; set-up: dose 25 mg/kg, route oral; settings: simiiformes, in vivo, po; how it was run: as §1
[17] = target: Matrix metalloproteinase-14 (Homo sapiens, UniProt P50281); assay: Inhibition of Matrix metalloprotease-14
How it was run: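 Inhibitor concentrations run in triplicate; IC50 from a four-parameter logistic fit within a single experiment, reported as the mean of triplicate values.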

[18] = Apparent elimination half life of compound was determined in monkey at 5 mg/kg intravenously admn.; format: ADME, organism-based; set-up: dose 5 mg/kg, route intravenous; settings: simiiformes, in vivo, iv; how it was run: as §1
[19] = Volume of distribution at steady state of compound was determined in rat at 5 mg/kg intravenously admn.; format: ADME, organism-based; set-up: dose 5 mg/kg, route intravenous; settings: in vivo, iv, read-out: Vdss; how it was run: as §2
[20] = Area under concentration-time curve of compound was determined in rat at 5 mg/kg intravenously admn.; format: ADME, organism-based; set-up: dose 5 mg/kg, route intravenous; settings: in vivo, iv, read-out: AUC 0; how it was run: as §1
Oryctolagus cuniculus = assay: Effect of compound on cartilage in surgically induced osteoarthritis (OA) model in rabbit at 25 mg/kg, value are relative to activity of RS-130830 (7.9+/-1.5) at 25 mg/kg; format: ADME, organism-based, Cartilage tissue; settings: in vivo
How it was run: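 Rabbits had anterior cruciate ligament transection plus meniscectomy in one knee, with sham surgery on the contralateral knee. From day 10 after surgery, groups of 12 were dosed once daily by oral gavage with vehicle, test compound or the RS-130830 reference for 4 weeks. Knee joints were then collected and scored for gross pathological changes by blinded investigators.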

[21] = Time of peak concentration of compound was determined in monkey at 25 mg/kg orally; format: ADME, organism-based; set-up: dose 25 mg/kg, route oral; settings: simiiformes, in vivo, po; how it was run: as §3
Collagenase 3 = Collagenase 3 (Homo sapiens, UniProt P45452)
[22] = In vivo inhibitory activity against Matrix metalloprotease enzyme by dialysis implant assay, value is relative to activity of CGS-27023 (48+/-3) at 25 mg/kg. po; format: functional
[23] = In vivo inhibition of Matrix metalloprotease enzyme by Sponge-wrapped cartilage assay, compared to activity of RS-130830 (inactive) at 5 mg/kg. po. qd; format: functional
[24] = Peak concentration of compound at Time = 0 was determined in monkey at 5 mg/kg intravenously admn.; format: ADME, organism-based; set-up: dose 5 mg/kg, route intravenous; settings: simiiformes, in vivo, iv; how it was run: as §2

SMILES: O=C(NO)C1(S(=O)(=O)c2ccc(Oc3ccc(Cl)cc3)cc2)CCN(Cc2ccccc2)CC1
- bioavailability [1]: 11%
- half-life [2]: 10.7 h
- clearance [3]: 0.1 mL/min/kg
- Cmax [4]: 50.3 µg/mL
- half-life [5]: 17.6 h
- Cmax [6]: 96.3 µg/mL
- AUC [7]: 640 µg·h/mL
- half-life [8]: 11.8 h
- Vd [9]: 0.2 L/kg
- AUC [10]: 786 µg·h/mL
- AUC [11]: 1510 µg·h/mL
- IC50 [12]: 1 nM
- C0 [13]: 329 µg/mL
- Cmax [14]: 75.2 µg/mL
- clearance [15]: 0.1 mL/min/kg
- AUC [16]: 1410 µg·h/mL
- IC50 [17]: 7 nM
- half-life [18]: 20.7 h
- Vd [19]: 0.1 L/kg
- AUC [20]: 327 µg·h/mL
- Average gross pathology scores+/- SE (Oryctolagus cuniculus): 6.8
- Tmax [21]: 5.7 h
- IC50 (Collagenase 3): 1 nM
- inhibition in vivo at 25 mg/kg [22]: 53%
- inhibition in vivo at 5 mg/kg [23]: 24%
- C0 [24]: 162 µg/mL
